Experimental data: ChEMBL document CHEMBL1152771, “Identification of Shc Src homology 2 domain-binding peptoid-peptide hybrids” (J Med Chem, 2009)
pIC50, pKd: −log10 of the molar value. *1 amine or outer side, *2 acyl side, *3 side chain or, on linkers, in order; H or OH if unused. Where a SMILES comes first, the peptide text is derived from it. [ ]: non-standard residue; d: D form. The star is where a group is joined. X2 = O=C(c1cc(N=C=S)ccc1-c1c2ccc(=O)cc-2oc2cc(O)ccc12)*; Gly(N-but-3-enyl) = O=C(CN(CCC=[*:3])[*:1])[*:2]; X5 = C=CCN([C@@H](CC(C)C)C(=O)[*:2])[*:1]; pY = N[C@@H](Cc1ccc(OP(=O)(O)O)cc1)C(=O)O; 3Amb = NCc1cccc(C(=O)O)c1; NH(but-3-enyl) = C=CCCN*; Ahx = NCCCCCC(=O)O; Ava = NCCCCC(=O)O; GABA = NCCCC(=O)O; NHAllyl = C=CCN*

Legend:
[1] = target: T1, SHC-transforming protein 1 (Homo sapiens, UniProt P29353); assay: Displacement of FITC-tagged NH-(CH2)4-CO-phospho-tyrosine-glutamine-glycine-leucine-serine-amide from Shc Src homology 2 domain by fluorescence anisotropy competition assay
T1 sequence (P29353 whole entry): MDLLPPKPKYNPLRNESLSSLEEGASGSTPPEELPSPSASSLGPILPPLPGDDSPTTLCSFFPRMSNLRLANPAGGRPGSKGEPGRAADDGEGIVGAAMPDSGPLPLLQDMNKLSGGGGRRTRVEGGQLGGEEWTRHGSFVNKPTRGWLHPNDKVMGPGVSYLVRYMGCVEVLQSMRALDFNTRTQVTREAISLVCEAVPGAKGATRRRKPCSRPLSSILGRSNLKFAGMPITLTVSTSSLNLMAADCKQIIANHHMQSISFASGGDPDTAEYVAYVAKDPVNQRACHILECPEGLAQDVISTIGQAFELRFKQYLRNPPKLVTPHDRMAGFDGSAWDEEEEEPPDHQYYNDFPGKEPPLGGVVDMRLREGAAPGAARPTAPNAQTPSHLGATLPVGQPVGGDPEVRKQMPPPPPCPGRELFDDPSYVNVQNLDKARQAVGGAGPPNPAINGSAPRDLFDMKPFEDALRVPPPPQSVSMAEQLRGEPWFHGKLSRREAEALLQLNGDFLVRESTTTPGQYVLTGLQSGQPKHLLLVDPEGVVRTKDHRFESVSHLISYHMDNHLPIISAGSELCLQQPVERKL
How it was run: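 Competition FA: preformed complex of 2 μM Shc SH2 domain protein and 10 nM FITC reference peptide in 10 mM HEPES, 150 mM NaCl pH 7.5 with 10% (v/v) DMSO; unlabeled competitors serially diluted from 500 μM. Excitation 485 nm, parallel/perpendicular emission 535 nm. Fractional binding from anisotropy; IC50 where spline (order three, three knots) reached one half.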

[2] = target: T1, SHC-transforming protein 1; assay: Binding affinity to Shc Src homology 2 domain by fluorescence anisotropy
How it was run: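 Direct binding: 5 nM N-terminal fluorescein-labelled peptide in 10 mM HEPES, 150 mM NaCl pH 7.5 with 10% (v/v) DMSO; Shc SH2 protein serially diluted from 100 μM. Excitation 485 nm, parallel and perpendicular emission at 535 nm. Kd from fitting anisotropy versus protein concentration to a single-site binding model.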

Structure (SMILES)	pIC50 [1]	other results
C=CCNC(=O)[C@H](CC(C)C)N(CC=C)C(=O)CNC(=O)[C@H](CCC(N)=O)NC(=O)[C@H](Cc1ccc(OP(=O)(O)O)cc1)NC(C)=O	4.09	
CC(=O)N[C@@H](Cc1ccc(OP(=O)(O)O)cc1)C(=O)N[C@@H](CCC(N)=O)C(=O)N(CCCC(C)C)CC(=O)N[C@@H](CC(C)C)C(N)=O	4.54	
CC#CCN(CC(=O)N[C@@H](CC(C)C)C(N)=O)C(=O)[C@H](CCC(N)=O)NC(=O)[C@H](Cc1ccc(OP(=O)(O)O)cc1)NC(C)=O	4.08	
CC(=O)N[C@@H](Cc1ccc(OP(=O)(O)O)cc1)C(=O)N[C@@H](CCC(N)=O)C(=O)N(CCCCC#N)CC(=O)N[C@@H](CC(C)C)C(N)=O	4.36	
CCC#CCN(CC(=O)N[C@@H](CC(C)C)C(N)=O)C(=O)[C@H](CCC(N)=O)NC(=O)[C@H](Cc1ccc(OP(=O)(O)O)cc1)NC(C)=O	4.77	
CCSCCN(CC(=O)N[C@@H](CC(C)C)C(N)=O)C(=O)[C@H](CCC(N)=O)NC(=O)[C@H](Cc1ccc(OP(=O)(O)O)cc1)NC(C)=O	4.47	
CC(=O)N[C@@H](Cc1ccc(OP(=O)(O)O)cc1)C(=O)N[C@@H](CCC(N)=O)C(=O)N(CCCC(F)(F)F)CC(=O)N[C@@H](CC(C)C)C(N)=O	4.64	
C=CCCCN(CC(=O)N[C@@H](CC(C)C)C(N)=O)C(=O)[C@H](CCC(N)=O)NC(=O)[C@H](Cc1ccc(OP(=O)(O)O)cc1)NC(C)=O	4.80	
C=CCCCCN(CC(=O)N[C@@H](CC(C)C)C(N)=O)C(=O)[C@H](CCC(N)=O)NC(=O)[C@H](Cc1ccc(OP(=O)(O)O)cc1)NC(C)=O	4.85	
CC(=O)N[C@@H](Cc1ccc(OP(=O)(O)O)cc1)C(=O)N[C@@H](CCC(N)=O)C(=O)N(CCCCF)CC(=O)N[C@@H](CC(C)C)C(N)=O	4.40	
C=CCNC(=O)[C@H](CC(C)C)NC(=O)CNC(=O)[C@H](CCC(N)=O)NC(=O)[C@H](Cc1ccc(OP(=O)(O)O)cc1)N(CC=C)C(C)=O	3.35	
C=CCNC(=O)[C@H](CO)NC(=O)[C@H](CC(C)C)N(CC=C)C(=O)CNC(=O)[C@H](CCC(N)=O)NC(=O)[C@H](Cc1ccc(OP(=O)(O)O)cc1)NC(C)=O (Ac-[pY]QG[X5]S-NHAllyl)	3.45	
C=CCCNC(=O)[C@H](CO)NC(=O)[C@H](CC(C)C)NC(=O)CN(CCC=C)C(=O)[C@H](CCC(N)=O)NC(=O)[C@H](Cc1ccc(OP(=O)(O)O)cc1)NC(C)=O (Ac-[pY]Q[Gly(N-but-3-enyl)]LS-{NH(but-3-enyl)})	5.10	
CC(C)C[C@H](NC(=O)CNC(=O)[C@H](CCC(N)=O)NC(=O)[C@H](Cc1ccc(OP(=O)(O)O)cc1)NC(=O)c1cc(N=C=S)ccc1-c1c2ccc(=O)cc-2oc2cc(O)ccc12)C(=O)N[C@@H](CO)C(N)=O (HELM PEPTIDE1{[O=C(c1cc(N=C=S)ccc1-c1c2ccc(=O)cc-2oc2cc(O)ccc12)[*:2]].[O=C([C@H](Cc1ccc(OP(=O)(O)O)cc1)N[*:1])[*:2]].Q.G.L.S.[am]}$$$$V2.0)		pKd [2]: 4.91
CC(C)C[C@H](NC(=O)CNC(=O)[C@H](CCC(N)=O)NC(=O)[C@H](Cc1ccc(OP(=O)(O)O)cc1)NC(=O)[C@H](CC(C)C)NC(=O)CCNC(=O)c1cc(N=C=S)ccc1-c1c2ccc(=O)cc-2oc2cc(O)ccc12)C(=O)N[C@@H](CO)C(N)=O (HELM PEPTIDE1{[O=C(c1cc(N=C=S)ccc1-c1c2ccc(=O)cc-2oc2cc(O)ccc12)[*:2]].[bAla].L.[O=C([C@H](Cc1ccc(OP(=O)(O)O)cc1)N[*:1])[*:2]].Q.G.L.S.[am]}$$$$V2.0)		pKd [2]: 5.12
CC(C)C[C@H](NC(=O)CNC(=O)[C@H](CCC(N)=O)NC(=O)[C@H](Cc1ccc(OP(=O)(O)O)cc1)NC(=O)CCNC(=O)c1cc(N=C=S)ccc1-c1c2ccc(=O)cc-2oc2cc(O)ccc12)C(=O)N[C@@H](CO)C(N)=O (HELM PEPTIDE1{[O=C(c1cc(N=C=S)ccc1-c1c2ccc(=O)cc-2oc2cc(O)ccc12)[*:2]].[bAla].[O=C([C@H](Cc1ccc(OP(=O)(O)O)cc1)N[*:1])[*:2]].Q.G.L.S.[am]}$$$$V2.0)		pKd [2]: 5.96

Structure (SMILES)	pIC50 [1]	other results
C=CCNC(=O)[C@H](CO)NC(=O)[C@H](CC(C)C)NC(=O)CNC(=O)[C@H](CCC(N)=O)NC(=O)[C@H](Cc1ccc(OP(=O)(O)O)cc1)N(CC=C)C(C)=O (HELM PEPTIDE1{[ac].[C=CCN([C@@H](Cc1ccc(OP(=O)(O)O)cc1)C(=O)[*:2])[*:1]].Q.G.L.S.[C=CCN[*:1]]}$$$$V2.0)	4.39	
CC(=O)NCCCCC(=O)N[C@@H](Cc1ccc(OP(=O)(O)O)cc1)C(=O)N[C@@H](CCC(N)=O)C(=O)NCC(=O)N[C@@H](CC(C)C)C(=O)N[C@@H](CO)C(N)=O (HELM PEPTIDE1{[ac].[O=C(CCCCN[*:1])[*:2]].[O=C([C@H](Cc1ccc(OP(=O)(O)O)cc1)N[*:1])[*:2]].Q.G.L.S.[am]}$$$$V2.0)		pKd [1]: 3.80
CC(=O)N[C@@H](Cc1ccc(OP(=O)(O)O)cc1)C(=O)N[C@@H](CCC(N)=O)C(=O)NCC(=O)N[C@@H](CC(C)C)C(N)=O (HELM PEPTIDE1{[ac].[O=C([C@H](Cc1ccc(OP(=O)(O)O)cc1)N[*:1])[*:2]].Q.G.L.[am]}$$$$V2.0)	3.61	
C=CCN(CC(=O)N[C@@H](CC(C)C)C(N)=O)C(=O)[C@H](CCC(N)=O)NC(=O)[C@H](Cc1ccc(OP(=O)(O)O)cc1)NC(C)=O (HELM PEPTIDE1{[ac].[O=C([C@H](Cc1ccc(OP(=O)(O)O)cc1)N[*:1])[*:2]].Q.[C=CCN(CC(=O)[*:2])[*:1]].L.[am]}$$$$V2.0)	4.58	
CC(=O)N[C@@H](Cc1ccc(OP(=O)(O)O)cc1)C(=O)N[C@@H](CCC(N)=O)C(=O)N(CCC(C)C)CC(=O)N[C@@H](CC(C)C)C(N)=O (HELM PEPTIDE1{[ac].[O=C([C@H](Cc1ccc(OP(=O)(O)O)cc1)N[*:1])[*:2]].Q.[CC(C)CCN(CC(=O)[*:2])[*:1]].L.[am]}$$$$V2.0)	4.77	
CCCN(CC(=O)N[C@@H](CC(C)C)C(N)=O)C(=O)[C@H](CCC(N)=O)NC(=O)[C@H](Cc1ccc(OP(=O)(O)O)cc1)NC(C)=O (HELM PEPTIDE1{[ac].[O=C([C@H](Cc1ccc(OP(=O)(O)O)cc1)N[*:1])[*:2]].Q.[CCCN(CC(=O)[*:2])[*:1]].L.[am]}$$$$V2.0)	4.59	
CCN(CC(=O)N[C@@H](CC(C)C)C(N)=O)C(=O)[C@H](CCC(N)=O)NC(=O)[C@H](Cc1ccc(OP(=O)(O)O)cc1)NC(C)=O (HELM PEPTIDE1{[ac].[O=C([C@H](Cc1ccc(OP(=O)(O)O)cc1)N[*:1])[*:2]].Q.[CCN(CC(=O)[*:2])[*:1]].L.[am]}$$$$V2.0)	4.72	
CCOCCN(CC(=O)N[C@@H](CC(C)C)C(N)=O)C(=O)[C@H](CCC(N)=O)NC(=O)[C@H](Cc1ccc(OP(=O)(O)O)cc1)NC(C)=O (HELM PEPTIDE1{[ac].[O=C([C@H](Cc1ccc(OP(=O)(O)O)cc1)N[*:1])[*:2]].Q.[CCOCCN(CC(=O)[*:2])[*:1]].L.[am]}$$$$V2.0)	4.48	
COCCN(CC(=O)N[C@@H](CC(C)C)C(N)=O)C(=O)[C@H](CCC(N)=O)NC(=O)[C@H](Cc1ccc(OP(=O)(O)O)cc1)NC(C)=O (HELM PEPTIDE1{[ac].[O=C([C@H](Cc1ccc(OP(=O)(O)O)cc1)N[*:1])[*:2]].Q.[COCCN(CC(=O)[*:2])[*:1]].L.[am]}$$$$V2.0)	4.25	
CC(=O)N[C@@H](Cc1ccc(OP(=O)(O)O)cc1)C(=O)N[C@@H](CCC(N)=O)C(=O)N(CC(=O)N[C@@H](CC(C)C)C(N)=O)Cc1ccccc1 (HELM PEPTIDE1{[ac].[O=C([C@H](Cc1ccc(OP(=O)(O)O)cc1)N[*:1])[*:2]].Q.[O=C(CN(Cc1ccccc1)[*:1])[*:2]].L.[am]}$$$$V2.0)	4.72	
CC(C)C[C@H](NC(=O)CNC(=O)[C@H](CCC(N)=O)NC(=O)[C@H](Cc1ccc(OP(=O)(O)O)cc1)NC(=O)c1cccc(CNC(=O)c2cc(N=C=S)ccc2-c2c3ccc(=O)cc-3oc3cc(O)ccc23)c1)C(=O)N[C@@H](CO)C(N)=O ({X2-3Amb}-[pY]QGLS-NH2)		pKd [2]: 5.30
CC(C)C[C@H](NC(=O)CNC(=O)[C@H](CCC(N)=O)NC(=O)[C@H](Cc1ccc(OP(=O)(O)O)cc1)NC(=O)CCCCCNC(=O)c1cc(N=C=S)ccc1-c1c2ccc(=O)cc-2oc2cc(O)ccc12)C(=O)N[C@@H](CO)C(N)=O ({X2-Ahx}-[pY]QGLS-NH2)		pKd [2]: 5.33
CC(C)C[C@H](NC(=O)CNC(=O)[C@H](CCC(N)=O)NC(=O)[C@H](Cc1ccc(OP(=O)(O)O)cc1)NC(=O)[C@H](CC(C)C)NC(=O)CCCCNC(=O)c1cc(N=C=S)ccc1-c1c2ccc(=O)cc-2oc2cc(O)ccc12)C(=O)N[C@@H](CO)C(N)=O ({X2-Ava}-L[pY]QGLS-NH2)		pKd [2]: 5.05
CC(C)C[C@H](NC(=O)CNC(=O)[C@H](CCC(N)=O)NC(=O)[C@H](Cc1ccc(OP(=O)(O)O)cc1)NC(=O)CCCCNC(=O)c1cc(N=C=S)ccc1-c1c2ccc(=O)cc-2oc2cc(O)ccc12)C(=O)N[C@@H](CO)C(N)=O ({X2-Ava}-[pY]QGLS-NH2)		pKd [2]: 6.46
CC(C)C[C@H](NC(=O)CNC(=O)[C@H](CCC(N)=O)NC(=O)[C@H](Cc1ccc(OP(=O)(O)O)cc1)NC(=O)[C@H](CC(C)C)NC(=O)CCCNC(=O)c1cc(N=C=S)ccc1-c1c2ccc(=O)cc-2oc2cc(O)ccc12)C(=O)N[C@@H](CO)C(N)=O ({X2-GABA}-L[pY]QGLS-NH2)		pKd [2]: 5.07
